Sampled rows, rich in hits. Any-hit rate of the full collection: about 6.4%.
Tb MetRS inh: Trypanosoma brucei MetRS inhibition; actives 0.4% (n = 360,000); inhibition, % at 11.9 µM; purified T. brucei MetRS, ATP depletion, Kinase-Glo luminescence;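 active means inhibition above a per-plate cutoff of the control wells' mean inhibition plus 3 SD, cut at about 5.5% in these data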;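 further: 0% = DMSO wells median and 100% = median of wells with control inhibitor compound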
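Material: T. brucei methionyl-tRNA synthetase, purified; reagent: substrates ATP, L-methionine and bulk Escherichia coli tRNA; dosing: 11.9 µM single point; timing: 15 min plus 2 h at 25 °C; detection: luminescence of leftover ATP; evaluation: % inhibition; control set: DMSO-only wells as low control; replicates: singlicate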
MPTP inh: permeability transition pore inhibition | inhibition, % at 10 µM | actives 1.4% (n = 360,000) | isolated mouse mitochondria, Ca2+ swelling absorbance, 30 min;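 active means inhibition of 50% or more, scaled per plate between neutral and stimulator controls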;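 further: 0% = DMSO wells given calcium and 100% = 1 mM EGTA wells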
CHOP inhibitor: blocks CHOP induction under ER stress | CHO-K1 CHOP-promoter luciferase, tunicamycin-induced, 15-18 h | actives 3.8% (n = 220,000) | inhibition, % at 10 µM | AID 2732;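 active means compounds that reduced the stress-induced luciferase reporter signal by more than about 70% of percent inhibition, limit read from the data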;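 further: 0% = tunicamycin plus vehicle and 100% = wells without tunicamycin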
NR3A LBD binder: modulators (binders) of human NR3A ligand-binding domain. Tm shift relative to glycine control, % at 25 µM. actives 2.5% (n = 340,000). NR3A LBD differential scanning fluorimetry, Tm shift; 0% = protein alone, 100% = glycine-bound protein;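 active means melting temperature shift of at least 10% of the positive control shift, at one fixed dose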
EBV gp42 block: EBV gp42 inhibition; Q1HVG2; Fluorescence polarization binding assay, mP read-out; inhibition, % (tested at 21.74 µM); actives 0.42% (n = 220,000); in the data active means inhibition above about 50%
Target sequence (Q1HVG2 whole entry, looked up): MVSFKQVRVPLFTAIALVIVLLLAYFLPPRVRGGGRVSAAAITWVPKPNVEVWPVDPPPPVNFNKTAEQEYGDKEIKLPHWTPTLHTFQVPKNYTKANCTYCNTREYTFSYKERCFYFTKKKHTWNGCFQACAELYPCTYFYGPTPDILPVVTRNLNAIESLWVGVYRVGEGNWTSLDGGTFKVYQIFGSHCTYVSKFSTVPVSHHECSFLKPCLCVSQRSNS
WT yeast gro inh: growth inhibition of WT yeast, mitochondrial fusion screen. mitochondrial fusion phenotypic screen, WT strain. inhibition, % at 10 µM. actives 2.1% (n = 190,000); in the data active means inhibition above about 58%; tested in S. cerevisiae
Rh123 counter: Rhodamine 123 counter-screen of mitochondrial pore hits | shares compounds with MPTP inh | AID 624504 | isolated mitochondria, membrane potential, Rhodamine 123 fluorescence | actives 78% (n = 5,000) | inhibition, % at 10 µM; in the data active means inhibition above about 22%;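 further: 0% = DMSO vehicle and 100% = positive control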
MPTP abs DR: MPTP inhibition, dose response swelling confirmation | shares compounds with MPTP inh | isolated mitochondria swelling, absorbance | IC50, µM | actives 58% (n = 780); in the data active means IC50 below about 20 µM
MPTP counter DR: MPTP inhibitor counter-screen activity, dose response | shares compounds with MPTP inh | IC50, µM | isolated mitochondria counterscreen, fluorescence read-out | actives 49% (n = 780); in the data active means IC50 below about 80 µM
An asterisk follows results filed as active; i = inactive; · = not tested or not shown.

SMILES	Tb MetRS inh	MPTP inh	CHOP inhibitor	NR3A LBD binder	EBV gp42 block	WT yeast gro inh	Rh123 counter	others
Oc1ccc(Cl)cc1N=Cc1sc2ccccc2c1Cl	-0.1	1.3	35.4	-0.1	-0.6	47.2	·
CCOC(=O)Nc1sc(NS(=O)(=O)c2ccc(C)cc2)nc1C	-0.3	-0.8	2.7	-0.2	-9.7	18.2	·
C=CCN(C)CC/C=C1\c2ccccc2CSc2ccccc21	-0.4	74.3*	36.9	0.0	0.1	10.8	-1.6	MPTP abs DR=17.5*;MPTP counter DR=73.9*
CCOc1ccc(NS(=O)(=O)c2cc(NC(=O)c3ccc(C)cc3)ccc2Cl)cc1	0.5	89.6*	50.6	14.9*	-9.1	36.5	55.9*
O=C(NCCCSc1ccccc1)c1cc(Br)ccc1O	0.4	75.2*	·	5.2	·	·	86.5*
COCCCNCCOc1ccc(C(C)(C)c2ccccc2)cc1	-0.2	96.9*	15.1	-2.2	8.2	37.0	-7.1	MPTP abs DR=5.67*;MPTP counter DR=>80
N#CC1=C(N)NC(SCc2ccc(Br)cc2)=C(C#N)C12CCCCC2	0.6	91.6*	93.5*	11.0*	9.7	66.6*	78.6*
c1ccc(CCNc2ccccn2)nc1	-0.3	-0.3	·	-1.0	·	·	·
CCOP(=O)(OCC)C(NC(=O)Nc1ccc(Cl)c(Cl)c1)c1ccccc1 (stereo not drawn)	0.6	60.0*	20.3	-3.2	14.9	-3.3	55.7*
N#Cc1ccc(-c2ccc(OCC(=O)Nc3cccnc3)cc2)cc1	-0.3	16.4	·	7.7	·	·	·
COc1ccc(CN2CC(COCc3ccccc3)Oc3ccccc3S2(=O)=O)cc1 (stereo not drawn)	1.1	1.5	·	1.2	·	·	·
O=C(COc1ccc(Br)cc1)N(Cc1cccs1)C1CCS(=O)(=O)C1 (stereo not drawn)	0.7	0.0	·	-1.4	·	·	·
CCn1c(COc2cc(C)ccc2C(C)C)nnc1SCC(=O)Nc1nccs1	-0.1	2.3	23.0	2.7	-8.9	1.9	·
CC(NC(=S)Nc1ccc(S(=O)(=O)N2CCOCC2)cc1)C1CC2CCC1C2 (stereo not drawn)	-0.4	93.3*	57.9	6.8	8.2	26.4	92.4*
COc1cccc(-c2sc3ccc(OC)cc3c2-c2ccc(OCCN3CCOCC3)cc2)c1	-0.1	0.3	·	1.8	·	·	·
O=[N+]([O-])c1ccc(O)c(N=Cc2sc3ccccc3c2O)c1	-0.5	59.8*	41.4	15.9*	48.1	18.5	67.3*
O=C(NC(NC1CCS(=O)(=O)C1)C(Cl)(Cl)Cl)c1ccc(Br)cc1 (stereo not drawn)	0.0	90.9*	45.2	-1.4	-3.6	-6.8	101.9*
CCOCCCNC(=S)NCCc1ccccc1	0.0	0.3	2.6	-2.9	-5.8	-0.5	·
COc1ccc(C(=O)Nc2ccc(C(=O)c3ccccc3)cc2)cc1	-0.7	62.4*	·	6.2	·	·	41.0*
CN(C)CC/C=C1/c2cc(F)ccc2CSc2ccc(F)cc21	-0.7	72.3*	14.4	-7.1	-2.6	5.8	-2.5	MPTP abs DR=14*;MPTP counter DR=>80
C/C(=N\NC(=O)c1ccc(Br)cc1)C1C(=O)c2ccccc2C1=O	-0.1	73.8*	-17.0	13.5*	-28.4	13.1	79.5*
COc1ccc(C(=O)N(C)CC2CCN(CCc3cccc(C(F)(F)F)c3)CC2)cc1C	-0.1	53.1*	·	-2.0	·	·	-3.2	MPTP abs DR=11.8*;MPTP counter DR=42.1*
Cn1nnnc1SCC(=O)NCc1ccco1	-0.3	-1.4	-10.8	-0.3	-22.9	-20.9	·
CCOC(=O)C1(CC2CCCCO2)CCN(C(=O)Nc2ccc(C(=O)OC)cc2)CC1 (stereo not drawn)	-1.2	56.5*	2.9	8.8	-7.1	-4.5	60.9*
COc1cccc(/C=C2/Sc3ccc(C(=O)NCCN4CCCC4)cc3NC2=O)c1	-0.4	55.4*	·	6.6	·	·	-19.3	MPTP abs DR=5.96*;MPTP counter DR=77.4*
SMILES	Tb MetRS inh	MPTP inh	CHOP inhibitor	NR3A LBD binder	EBV gp42 block	WT yeast gro inh	Rh123 counter	others
CC(NC(=O)Nc1ccc(Cl)cc1)c1ccccc1 (stereo not drawn)	0.0	30.1	·	-7.3	·	·	·
O=C1C2ON(c3ccccc3)C(c3ccncc3)C2C(=O)N1c1ccc(Br)cc1 (stereo not drawn)	0.0	68.8*	-8.8	1.6	-7.0	-6.6	21.8*
O=C(COc1ccc(C(=O)c2ccccc2)cc1)NC1CCCCCC1	0.1	53.1*	45.4	1.1	-1.1	-27.1	30.8*
On1onc2c3cc(-c4ccccc4)nc3ccc21	0.5	100.8*	·	37.1*	11.2	80.6*	64.6*
O=C(N/N=C/c1ccccc1Cl)c1[nH]c2ccc(Br)cc2c1-c1ccccc1	-0.4	82.4*	-7.8	28.5*	5.1	17.3	87.6*
Cc1ccc(NCC(=O)N/N=C/c2cccc(Br)c2)cc1	-0.4	1.3	4.0	0.5	-7.1	-11.1	·
COc1cc(S(=O)(=O)N2CCC(C(N)=O)CC2)c(C)cc1C	-1.4	0.0	-5.8	0.8	-15.7	-10.5	·
Cc1ccc(F)c(S(=O)(=O)NC(=O)C2(C)CCN2C(=O)C2(c3ccc(Cl)cc3)CC2)c1 (stereo not drawn)	0.0	0.2	·	·	·	·	·
O=c1[nH]c(=S)n(C2CCCCC2)c(O)c1C=NCCN1CCOCC1	-0.3	1.9	13.6	0.9	-11.4	·	·
CNCc1ccccc1Sc1cccc2ccccc12	-1.5	93.1*	27.7	0.6	1.0	17.8	20.3*
CCOC(=O)c1ccc(NC(=S)Nc2ccccc2)cc1	-0.5	87.8*	3.7	-10.9	-5.5	-3.5	95.4*
Cc1ccccc1COc1cccc(/C=N/NC(=O)c2nnn(-c3nonc3N)c2C)c1	-0.1	0.2	·	-1.5	·	·	·
COc1ccc(Nc2nc3ccccc3nc2NS(=O)(=O)c2cccs2)cc1	-0.5	61.0*	41.2	21.7*	-3.4	27.0	63.7*
CCOC(=O)c1nc(C)nc(Sc2n[nH]c(-c3cc(C(F)(F)F)cc(C(F)(F)F)c3)n2)c1C	-0.8	65.3*	71.9*	12.8*	-20.4	·	71.7*
CCOc1ccc2nc(NC(=O)c3ccc(OC)c(S(=O)(=O)N4CCOCC4)c3)sc2c1	-0.1	2.8	34.0	7.4	-6.6	7.6	·
c1cncc(-c2nc(-c3cccs3)cs2)c1	-0.5	-0.2	27.2	0.1	2.5	-0.5	·
Cc1ccc(CCNC(=O)C2CCN(S(=O)(=O)c3cccc4cccnc34)CC2)cc1	0.2	2.7	·	-1.5	·	·	·

High-throughput results deposited in PubChem by several laboratories.
